According to ChEMBL document CHEMBL3414559, “Novel C-4 heteroaryl 13-cis-retinamide Mnk/AR degrading agents inhibit cell proliferation and migration and induce apoptosis in human breast and prostate cancer cells and suppress growth of MDA-MB-231 human breast and CWR22Rv1 human prostate tumor xenografts in mice” (J Med Chem, 2015):
The source made the active and inactive calls. The rule behind the calls is not given here.

Experiments:
[1] = system: MCF7; experiment: Growth inhibition of human MCF7 cells by MTT assay; type: functional
Summary of the method: (§1)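 Cells grown in RPMI 1640 with 10% FBS, plated at 2500 cells/well, treated across a dose range; growth read by MTT. GI50 taken from dose–response curves by nonlinear regression, at least three independent experiments.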

[2] = system: MDA-MB-231; experiment: Growth inhibition of human MDA-MB-231 cells by MTT assay; type: functional; summary of the method: as §1
[3] = system: MCF7; experiment: Reduction in Mnk1 protein expression in human MCF7 cells at 0.63 uM to 20 uM after 24 hrs by SDS-PAGE and Western blotting method; type: functional, cell-based
Summary of the method: (§2)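 Breast cancer cells in RPMI 1640 with 10% FBS treated 24 h at indicated concentrations, DMSO vehicle control; equal protein loaded on SDS–PAGE and immunoblotted for Mnk1, Mnk2, peIF4E, eIF4E and cleaved PARP; blots reprobed for GAPDH as loading control.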

[4] = system: MDA-MB-468; experiment: Reduction in Mnk1 protein expression in human MDA-MB-468 cells at 0.63 uM to 20 uM after 24 hrs by SDS-PAGE and Western blotting method; type: functional, cell-based; summary of the method: as §2
[5] = system: MDA-MB-468; experiment: Reduction in Mnk2 protein expression in human MDA-MB-468 cells at 0.63 uM to 20 uM after 24 hrs by SDS-PAGE and Western blotting method; type: functional, cell-based; summary of the method: as §2
[6] = system: MDA-MB-231; experiment: Effect on total eIF4E protein expression in human MDA-MB-231 cells at 0.63 uM to 20 uM after 24 hrs by SDS-PAGE and Western blotting method; type: functional, cell-based; summary of the method: as §2
[7] = system: MDA-MB-468; experiment: Induction of apoptosis in human MDA-MB-468 cells assessed as increase in c-PARP formation at 0.63 uM to 20 uM after 24 hrs by SDS-PAGE and Western blotting method; type: functional, cell-based; summary of the method: as §2
[8] = system: MCF7; experiment: Induction of apoptosis in human MCF7 cells assessed as increase in c-PARP formation at 0.63 uM to 20 uM after 24 hrs by SDS-PAGE and Western blotting method; type: functional, cell-based; summary of the method: as §2
[9] = system: MDA-MB-231; experiment: Induction of apoptosis in human MDA-MB-231 cells assessed as increase in c-PARP formation at 0.63 uM to 20 uM after 24 hrs by SDS-PAGE and Western blotting method; type: functional, cell-based; summary of the method: as §2
[10] = system: MDA-MB-231; experiment: Antitumor activity against human MDA-MB-231 cells xenografted in SCID mouse assessed as inhibition of tumor growth at 20 mg/kg, ip dosed once daily for 5 days per week for 28 days; type: functional; details: MDA-MB-231, ip, in the assay text read “athymic nude mouse” for “SCID mouse”, route intraperitoneal, read-out: TGI
Summary of the method: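 Athymic nude female mice with subcutaneous MDA-MB-231 tumors (10 × 10⁶ cells; ~100 mm³ at randomization, n = 6/group) dosed ip once daily, 5 days/week for 28 days, in 40% β-cyclodextrin/ddH₂O; vehicle controls. %T/C computed as median tumor volume treated vs control at day 28 × 100. Body weight monitored.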

[11] = system: LNCaP; experiment: Reduction in Mnk2 protein expression in human LNCAP cells at 0.6 uM to 20 uM after 24 hrs by SDS-PAGE and Western blotting method; type: functional, cell-based
Summary of the method: (§3)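 LNCaP cells (RPMI 1640, 10% FBS) exposed 24 h to 0.6–20 μM, DMSO vehicle control; equal protein on SDS–PAGE, immunoblotted for fAR, Mnk1/2, peIF4E, cyclin D1 and cleaved PARP; β-actin reprobe for loading.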

[12] = system: LNCaP; experiment: Induction of apoptosis in human LNCAP cells assessed as increase in c-PARP formation at 0.6 uM to 20 uM after 24 hrs by SDS-PAGE and Western blotting method; type: functional, cell-based; summary of the method: as §3
[13] = molecular target: T1, Androgen receptor (Homo sapiens) (UniProt P10275); details: LNCaP, at 10 µM
T1 sequence (whole entry): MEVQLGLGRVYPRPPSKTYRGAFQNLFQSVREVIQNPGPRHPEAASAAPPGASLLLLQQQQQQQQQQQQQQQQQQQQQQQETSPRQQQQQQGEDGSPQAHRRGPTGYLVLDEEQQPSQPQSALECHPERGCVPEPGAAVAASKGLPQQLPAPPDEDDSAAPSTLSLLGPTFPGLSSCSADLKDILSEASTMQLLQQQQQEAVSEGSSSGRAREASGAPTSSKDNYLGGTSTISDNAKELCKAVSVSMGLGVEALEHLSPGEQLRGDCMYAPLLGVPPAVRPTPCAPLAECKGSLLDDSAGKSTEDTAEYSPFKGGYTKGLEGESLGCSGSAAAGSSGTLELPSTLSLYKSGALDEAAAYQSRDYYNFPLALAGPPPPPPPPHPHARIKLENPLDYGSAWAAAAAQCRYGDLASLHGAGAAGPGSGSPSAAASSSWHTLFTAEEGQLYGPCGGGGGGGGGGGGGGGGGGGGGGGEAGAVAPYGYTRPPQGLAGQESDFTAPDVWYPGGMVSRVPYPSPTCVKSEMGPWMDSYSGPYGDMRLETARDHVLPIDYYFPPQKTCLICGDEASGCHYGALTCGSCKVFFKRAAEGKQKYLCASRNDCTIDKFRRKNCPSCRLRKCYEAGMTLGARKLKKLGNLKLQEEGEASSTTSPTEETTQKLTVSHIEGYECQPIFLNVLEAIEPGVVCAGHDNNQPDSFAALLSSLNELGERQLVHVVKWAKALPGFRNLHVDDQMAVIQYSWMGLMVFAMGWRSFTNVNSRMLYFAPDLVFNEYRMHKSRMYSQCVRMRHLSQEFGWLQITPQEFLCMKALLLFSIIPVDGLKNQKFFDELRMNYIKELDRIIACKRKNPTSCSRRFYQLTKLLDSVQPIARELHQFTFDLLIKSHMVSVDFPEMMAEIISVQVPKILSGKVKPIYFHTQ

[14] = system: Mus musculus; experiment: Toxicity in human MDA-MB-231 cells xenografted athymic nude mouse assessed as induction of toxic signs at 20 mg/kg, ip dosed once daily for 5 days per week for 28 days; details: in vivo
[15] = system: MDA-MB-231; experiment: Antitumor activity against human MDA-MB-231 cells xenografted in nude mouse assessed as increase in Bax protein expression at 20 mg/kg, ip dosed once daily for 5 days per week for 28 days by SDS-PAGE and Western blotting method
[16] = system: CWR22R; experiment: Antitumor activity against human CWR22Rv1 cells xenografted in SCID mouse assessed as reduction in Mnk1/2 protein expression at 20 mg/kg, ip dosed once daily for 5 days per week for 28 days by SDS-PAGE and Western blotting method; type: functional, organism-based; design: dose 20 mg/kg
Summary of the method: (§4)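 CWR22Rv1 cells (1 × 10⁶) implanted subcutaneously in male SCID mice, castrated; at ~100 mm³ tumors, randomized (n = 6/group) to vehicle (40% β-cyclodextrin in ddH₂O) or drug ip in same vehicle once daily, 5 days/week for 28 days. Tumor lysates made in RIPA buffer, 50 μg protein from pooled samples (n = 6) on 10% SDS–PAGE, immunoblotted; GAPDH as loading control.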

[17] = system: CWR22R; experiment: Antitumor activity against human CWR22Rv1 cells xenografted in SCID mouse assessed as reduction in cyclin D1 protein expression at 20 mg/kg, ip dosed once daily for 5 days per week for 28 days by SDS-PAGE and Western blotting method; type: functional, organism-based; design: dose 20 mg/kg; summary of the method: as §4

In the case of `CC1=C(/C=C/C(C)=C/C=C/C(C)=C\C(=O)NCc2ccc(O)cc2)C(C)(C)CCC1n1ccnc1` (configuration not stated), the GI50 [1] is reported as 0.16 µM, the GI50 [2] is reported as 2.23 µM and the inhibition [3] is reported as “Dose-dependent effect”. For the same compound, the inhibition [4] was “Dose-dependent effect”, the inhibition [5] was “Dose-dependent effect” and the Activity [6] was “inactive”. The Activity [7] was “Dose-dependent effect”, the Activity [8] was “Dose-dependent effect” and the Activity [9] was “Dose-dependent effect”. For the same compound, the inhibition in vivo at 20 mg/kg [10] was 85.4%, the inhibition [11] was “Dose-dependent effect” and the Activity [12] was “Active”. For the same compound, the inhibition [13] was “Active”, the Activity [14] was “Non-toxic” and the Activity [15] was “Active”.
For `CC1=C(/C=C/C(C)=C/C=C/C(C)=C\C(=O)Nc2cccc(F)c2)C(C)(C)CCC1n1ccnc1` (configuration not stated), the GI50 [1] was 5.49 µM, the GI50 [2] was 8.51 µM and the inhibition [3] was “Dose-dependent effect”. For the same compound, the inhibition [4] was “Dose-dependent effect”, the inhibition [5] was “Dose-dependent effect” and the Activity [6] was “inactive”. The Activity [7] was “Dose-dependent effect”, the Activity [8] was “Dose-dependent effect” and the Activity [9] was “Dose-dependent effect”. The inhibition in vivo at 20 mg/kg [10] was 85.4%, the inhibition [11] was “Dose-dependent effect” and the Activity [16] was “Active”. For the same compound, the Activity [17] was “Active”, the Activity [12] was “Active” and the inhibition [13] was “Active”. For the same compound, the Activity [14] was “Non-toxic” and the Activity [15] was “Active”.
